S100A4 MyoIIA: S100A4-myosin IIA interaction inhibition; inhibition, % at 10.7 µM; 360,000 compounds, 0.14% hits; S100A4/TAMRA-MyoIIA peptide fluorescence polarization;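 active means mean inhibition of at least 70% across replicates, with every replicate also reaching that level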
Target sequence (P26447 whole entry, looked up): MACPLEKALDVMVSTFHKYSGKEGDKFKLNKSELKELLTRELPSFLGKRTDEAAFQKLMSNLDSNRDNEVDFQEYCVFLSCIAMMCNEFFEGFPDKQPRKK
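Assay system: human S100A4 monomer with TAMRA-labelled myosin IIA peptide / Buffer or medium: Calcium-containing HEPES buffer, pH 7.2 / Reagent: TAMRA-labelled myosin IIA heavy-chain peptide probe, 5 nM / Compound: one dose per compound / Timing: polarization read 5 min after assay mix addition, stable 5–60 min / Benchmarks: neutral control DMSO, positive control TFP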
miR122 inh: inhibitors of miR-122 in Huh7 cells | activation (reporter increase), % at 12.5 µM | Huh7 miR-122 Renilla luciferase sensor, 48 h; neutral wells = 0, positive control = 100 | AID 602342 | 340,000 compounds, 0.3% hits;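 active means mean replicate activation score at least 90 and every replicate individually at or above 90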;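 further: higher luciferase means less miR-122 activity so hits act as miR-122 inhibitors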
SIRT5 block: blocks human SIRT5 desuccinylation of peptide; Q9NXA8; Purified SirT5, succinyl-peptide AMC, trypsin-coupled fluorescence; inhibition, % at 15 µM; 330,000 compounds, 1.1% hits; AID 652115; in the data active means inhibition above about 15%
Target sequence (Q9NXA8 whole entry, looked up): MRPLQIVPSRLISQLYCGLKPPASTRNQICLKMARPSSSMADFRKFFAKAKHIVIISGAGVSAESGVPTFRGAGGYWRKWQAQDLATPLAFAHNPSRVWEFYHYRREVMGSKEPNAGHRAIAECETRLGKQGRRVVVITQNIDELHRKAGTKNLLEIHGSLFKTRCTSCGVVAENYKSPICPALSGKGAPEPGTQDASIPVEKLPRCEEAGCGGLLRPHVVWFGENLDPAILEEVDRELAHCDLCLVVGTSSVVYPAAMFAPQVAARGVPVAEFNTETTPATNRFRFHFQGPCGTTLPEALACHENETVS
FGF22 binding: shifts melting point of recombinant human FGF22 | Q9HCT0 | 340,000 compounds, 1.5% hits | recombinant FGF22 thermal shift, SYPRO orange fluorescence; percent of sucrose octasulfate shift, DMSO zero | activity (Tm shift, normalised), % at 9.99 µM;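 active means mean Tm shift, scaled 0 neutral to 100 positive control, at about 1.3% or above, every replicate too, limit read from the data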
E-selectin induc: E-selectin induction on HUVECs; P16581; HUVEC E-selectin immunofluorescence imaging; normalized: neutral wells 0, TNF-alpha wells 100; activation, % at 7.58 µM; 260,000 compounds, 0.37% hits;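 active means mean E-selectin-positive cell signal at least 10% of the positive control, reached in at least 60% of replicates, without over 20% cell loss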
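Assay system: HUVEC, human umbilical vein endothelial cells / Amount: 3,000 HUVEC/well / Controls: TNF-alpha positive control, DMSO neutral control / Compound dosing: single concentration / Medium: EGM-2 over gelatin coat / Evaluation: percent E-selectin-positive cells / Signal: immunofluorescence imaging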
Hits are given with their value; . = inactive; / = no result shown. This is a sample that favours compounds with a hit; in the whole collection about 2.5% have one here.

SMILES | S100A4 MyoIIA | miR122 inh | SIRT5 block | FGF22 binding | E-selectin induc
Cc1ccccc1OCC(=O)NNC(=O)CCN1C(=O)c2ccccc2C1=O | . | . | . | 43 | /
C[C@@H]1CCCCO[C@H](CN(C)S(=O)(=O)c2ccccc2)[C@@H](C)CN([C@@H](C)CO)C(=O)c2cc(NC(=O)C3CCCCC3)ccc2O1 | . | . | 16 | / | .
C[C@H]1CN([C@@H](C)CO)C(=O)c2cc(NC(=O)Cc3cn(C)c4ccccc34)ccc2O[C@@H]1CN(C)Cc1ccncc1 | . | . | . | . | .
O=[N+]([O-])c1ccc2c(c1)CO[C@@]21O[C@H](CCO)C[C@H](O)[C@H]1O | . | . | . | . | 64.9
O=C(O)CN1C(=O)CSC1=S | . | . | . | . | .
C[C@H]1CN([C@@H](C)CO)S(=O)(=O)c2ccc(-c3cccc(F)c3)cc2O[C@@H]1CN(C)C(=O)Nc1cc(F)ccc1F | . | . | 19 | . | .
C[C@@H]1CN([C@H](C)CO)C(=O)c2cc(C3=CCCCC3)cnc2O[C@H]1CN(C)C(=O)Cc1ccncc1 | . | . | . | . | .
CCCCOP(=O)(c1ccc(N(C)C)cc1)C(Nc1ccccc1)c1ccccc1 (centres undefined) | . | . | . | . | /
COc1ccc(Cl)cc1S(=O)(=O)NCc1cccnc1 | / | 120 | / | / | /
Cc1ccc(S(=O)(=O)N[C@H]2C=C[C@H](CC(=O)NCc3ccc(Cl)c(Cl)c3)O[C@@H]2CO)cc1 | . | / | . | . | .
CCCNC(=O)c1onc(CSc2ccncc2)c1C(=O)NCCC | . | . | / | . | .
CCNC(=O)C[C@@H]1CC[C@H]2[C@@H](COc3ccc(NS(=O)(=O)c4ccccc4C)cc3C(=O)N2C)O1 | . | . | . | . | .
CCCNC(=O)N(C)C[C@H]1Oc2cc(C#CC(C)C)ccc2S(=O)(=O)N([C@H](C)CO)C[C@@H]1C | . | . | 18.6 | . | .
Cc1ccc(S(=O)(=O)Nc2cccc3c2O[C@H](CN(C)C(=O)Nc2ccc(F)cc2)[C@@H](C)CN([C@H](C)CO)C3=O)cc1 | . | . | . | . | .
C[C@@H]1CN([C@H](C)CO)C(=O)Cc2cc(NS(=O)(=O)c3ccc(Cl)cc3)ccc2O[C@@H]1CN(C)Cc1ccc(C(F)(F)F)cc1 | . | . | . | . | .
O=C(Nc1cccc(C(F)(F)F)c1)c1cc[n+]([O-])cc1 | . | . | . | . | 27.3
Cc1ccc(S(=O)(=O)N2C[C@@H](C)[C@]3(C2)[C@H](O)[C@H](OC(=O)NCc2ccco2)C[C@H]2C(=O)N(c4ccccc4)C(=O)[C@H]23)cc1 | . | . | 22 | . | .
C[C@H](CO)N1C[C@H](C)[C@@H](CN(C)Cc2ccc(-c3ccccc3)cc2)Oc2c(NC(=O)Nc3cccc4ccccc34)cccc2C1=O | / | . | / | / | 90.5
O=C(CSc1ccc(Cl)cc1)N1N=CCC1c1ccccc1 (centres undefined) | . | / | . | . | .
CO[C@H]1CC[C@@H]2CCOc3ccc(C#N)cc3C(=O)N(C)C[C@H](OC)[C@@H](C)C(=O)N(C)C[C@@H]1O2 | . | / | . | . | .
O=C(Nc1ccc2c(c1)[C@@H]1C[C@@H](CC(=O)N3CCCCC3)O[C@@H](CO)[C@@H]1O2)NC1CCCC1 | . | . | . | . | .
COc1ccc(NC(=O)N(C)C[C@@H]2Oc3ccc(NC(=O)C4CC4)cc3CC(=O)N([C@H](C)CO)C[C@H]2C)cc1 | . | . | . | . | .
CC(=O)c1cccc(NC(=O)CSc2n[nH]c(-c3ccncc3)n2)c1 | . | / | . | 1.7 | /
C[C@H]1CN([C@@H](C)CO)C(=O)c2cc(NS(=O)(=O)c3ccc(Cl)cc3)ccc2O[C@@H]1CN(C)S(=O)(=O)c1ccc(Cl)cc1 | . | . | . | . | .
COc1cccc(C(=O)Nc2ccc3c(c2)OC[C@@H](C)N(C(C)=O)C[C@H](C)[C@H](OC)CN(C)C3=O)c1 | . | . | . | / | .
Cn1cccc1Cc1nnc(SCC(=O)N2CCCC2)n1CCc1ccccc1 | . | / | / | 43 | .
Cc1ccc(S(=O)(=O)Nc2cccc(S(=O)(=O)N3CCCC3)c2)cc1C | . | 123 | . | . | .
CN(C)C(=O)c1cccc(-c2ccc3c(c2)[C@H]2[C@H](CCN2C(=O)c2ccccc2)[C@@H](CO)N3C)c1 | . | . | 15 | . | .
C[C@@H]1CN([C@H](C)CO)C(=O)Cc2cc(NS(=O)(=O)c3ccc(F)cc3)ccc2O[C@H]1CN(C)Cc1ccc(C(F)(F)F)cc1 | . | . | 23 | . | .
CCOP(=O)(OCC)c1nc(-c2ccc(Cl)cc2)oc1NCc1ccccc1 | . | / | . | 43.2 | .

Screens deposited in PubChem BioAssay by Broad Institute.
